Test results from publication PMC4797071 (ACS chemical neuroscience, 2015).

How the values were obtained:
Aβ(1–40) [1] = molecular target: T1, Aβ(1–40) (Homo sapiens, UniProt P05067); experiment: Aβ aggregate growth kinetics by dynamic light scattering; type: biochemical; details: method not specified
Procedure, shortened: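 Aβ(1–40) relyophilized from 50% ACN and stored as a urea/glycine stock; thawed, sonicated 2 min and diluted into PBSA. 140 µM Aβ alone or with 14 µM peptide, 0.45 µm filtered into a cuvette held at 37 °C. 488 nm laser; intensity at 90° recorded over 10 h and normalized to total mass concentration; z-averaged hydrodynamic diameter from the autocorrelation function by cumulants.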

[2] = test system: primary cortical neuronal cells; experiment: Aβ induced toxicity, MTS assay with primary neuronal cultures; type: cell-based, mice; details: for protection from Aβ toxicity at 10 µM peptide: 10 µM Aβ(1–42), MTS, Aβ alone ~35% cell viability
Procedure, shortened: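 Cortical neurons from E15.5 mouse embryos, matured in neurobasal medium. Aβ(1–42) at 1 mg/mL in PBS, diluted to 10 µM with or without test peptide or mutant TTR at varying doses. Added at 6 DIV alongside vehicle and controls. At 8 DIV, MTS reagent for 2–3 h, absorbance 490 nm. Significance versus vehicle and versus Aβ set at p < 0.05.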

[3] = Peptide self-assembly by photoinduced cross-linking; type: physicochemical; details: peptide 36 µM, not cross-linked, boiled, denaturing gel, silver staining
Procedure, shortened: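 Peptides at 36 µM in PBSA, 1 h at 37 °C, then photo-cross-linked (PICUP) and heated 95 °C for 5 min. Non-cross-linked samples boiled for comparison. Separated on 10–20% Tris-Tricine gel; silver stained.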

[4] = Peptide self-association by light scattering; type: physicochemical; details: peptide alone 80 µM, 37 °C, after 1 h of incubation; data not shown
Aβ(1–40) [5] = molecular target: T1, Aβ(1–40); experiment: Thioflavin T; type: biochemical; details: 28 µM Aβ, 2.8 µM peptide or protein, 37 °C, 1, 5, 24, 48 h
Procedure, shortened: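 Aβ(1–40) urea/glycine stock diluted into PBSA; 28 µM alone or with 2.8 µM peptide or mutant TTR, incubated at 37 °C. At 1, 5, 24 and 48 h, aliquots diluted 14-fold into 10 µM ThT in PBSA. Excitation 440 nm, emission 460–500 nm; intensity at 480 nm used. Three serial spectra averaged, ThT-in-PBSA background subtracted; some samples from two independent experiments.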

T1 sequence (P05067 672-711 limits assumed): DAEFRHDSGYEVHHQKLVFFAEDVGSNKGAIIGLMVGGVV

SKV^DPPTIAALLSPYSYSQ [LG2]
effect on Aβ aggregation (summary statement) (Aβ(1–40) [1]): nor did they affect Aβ aggregation
inhibition of Aβ toxicity (summary statement) ([2]; summary, concentration not given): nor did they affect Aβ aggregation or inhibit Aβ toxicity

SKV^DPPTIAALLSPYSYSQ (head to tail) [CG2]
protection from Aβ toxicity at 10 µM peptide [2]: no protective effect

SKVVT^DPPRYTIAALLSPYSYSQ [LG3]
bands in the absence of cross-linker [3]: ~ 5 kDa
light scattered above background (self-association) [4]: did not scatter light above background
effect on ThT fluorescence increase up to 48 h (Aβ(1–40) [5]): at most a minor inhibitory effect
protection from Aβ toxicity at 10 µM peptide [2]: no protective effect
